Results from different studies.
Effect on: enzyme activity
Action: inhibitor
CDK5 with p35: Cyclin-dependent kinase 5, with p35 (CDK5, Homo sapiens, UniProt Q00535)
CDK5 with p25: Cyclin-dependent kinase 5, with p25 (CDK5, Homo sapiens, UniProt Q00535)

CC(C)(O)[C@H]1CC[C@H](Nc2ccc3ncc(-c4cccc(C(F)(F)F)c4)n3n2)CC1  remaining activity (CDK5 with p35; 1 µM): 97.7%
Cc1sc(C(=O)NC2COC2)cc1-n1cc(NC(=O)Nc2c(F)cccc2Cl)cn1  remaining activity (CDK5 with p35; 10 µM): 103%
Cc1cnc(NC2CCOCC2)nc1-n1cnc(C(=O)NC(CN)c2cc(F)cc(Cl)c2)c1 (centres unmarked)  remaining activity (CDK5 with p25; radiometric; 1 µM): 2%
Cc1ccc(C(=O)Nc2ccc(CN3CCN(C)CC3)c(C(F)(F)F)c2)cc1C#Cc1cnc2cccnn12  remaining activity (Cyclin-dependent kinase 5 (CDK5, Homo sapiens, UniProt Q00535); 23.5 nM): 98%
COc1cc(Cl)c(C(=O)N[C@@H](CN[C@H]2CC[C@@H](N)CC2)Cc2ccc(C#N)cc2)cc1-c1ccc(CN[C@H](C)c2ccc(C)cc2)o1  remaining activity (CDK5 with p25; 1 µM): 102%
O=C(Nc1cnn(-c2csc(C(=O)NC3COC3)c2)c1)Nc1ccccc1Cl  remaining activity (CDK5 with p35; 5 µM): 95.4%
CC(C)(C)c1nc(-c2cccc(NS(=O)(=O)c3c(F)cccc3F)c2F)c(-c2ccnc(N)n2)s1  remaining activity (CDK5 with p35; radiometric; 1 µM): 82%
CCN(CC)c1ccc(C2=NNC(=O)CC2C)cc1[N+](=O)[O-] (centres unmarked)  remaining activity (CDK5 with p25; 10 µM): 113%
CC[C@H](C)[C@H](NC(=O)[C@H](CCC(N)=O)NC(=O)[C@H](CC(C)C)NC(=O)[C@H](CCSC)NC(=O)[C@H](CCCCN)NC(=O)[C@H](CO)NC(=O)[C@H](CO)NC(=O)[C@H](CCSC)NC(=O)[C@H](CC(C)C)NC(=O)[C@H](CC(N)=O)NC(=O)[C@@H](NC(=O)[C@@H](NC(=O)[C@H](CO)NC(=O)[C@H](CC(C)C)NC(=O)[C@H](CS)NC(=O)[C@H](CCCNC(=N)N)NC(=O)[C@H](CC(=O)O)NC(=O)[C@H](Cc1c[nH]c2ccccc12)NC(=O)[C@H](Cc1ccccc1)NC(=O)[C@H](C)NC(=O)[C@H](CCC(=O)O)NC(=O)[C@@H](N)CCCCN)C(C)C)[C@@H](C)CC)C(=O)N[C@@H](CC(N)=O)C(=O)N[C@@H](C)C(=O)O  remaining activity (CDK5 with p25; radiometric; 500 µM, 20 min): 28%
O=C(Nc1cnn(-c2csc(C(=O)NC3COC3)c2)c1)Nc1c(F)cccc1Cl  remaining activity (CDK5 with p35; 5 µM): 94.3%
CCCOc1ccc(OC)c(F)c1C(=O)c1ccc(C(=O)N[C@@H]2CNC[C@H]2NC(=O)c2ccc3[nH]ncc3c2)cc1  remaining activity (CDK5 with p25; 0.1 µM): 112%
